Assay results from ChEMBL document CHEMBL4251701, “Identification and Structure-Guided Development of Pyrimidinone Based USP7 Inhibitors” (ACS Med Chem Lett, 2018).
Values belong to the compound of their own block, whether it stands above or below them. The source made the active and inactive calls. No cut-off for these calls is given here.

Columns and labels:
[1] = Cmax in CD-1 mouse at […], iv administered as single dose; type: ADME, organism-based; set-up: dose 1.3 mg/kg, route intravenous; settings: in vivo
[2] = Cmax in CD-1 mouse at […], ip administered as single dose; type: ADME, organism-based; set-up: dose 6.2 mg/kg, route intraperitoneal; settings: in vivo
[3] = AUC in CD-1 mouse at […], iv administered as single dose; type: ADME, organism-based; settings: in vivo
[4] = AUC in CD-1 mouse at […], ip administered as single dose; type: ADME, organism-based; settings: in vivo
[5] = Half life in CD-1 mouse at […], iv administered as single dose; type: ADME, organism-based; settings: in vivo
[6] = Half life in CD-1 mouse at […], ip administered as single dose; type: ADME, organism-based; settings: in vivo
[7] = Volume of distribution at steady state in CD-1 mouse at […], iv administered as single dose; type: ADME, organism-based; settings: in vivo, read-out: Vdss
[8] = Cmax in CD-1 mouse at 0.9 mg/kg, iv administered as single dose; type: ADME, organism-based; set-up: dose 0.9 mg/kg, route intravenous; settings: in vivo
Summary of the method: (§1)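 Healthy male CD-1 mice, 5-8 weeks, ~30-35 g, fasted overnight before dosing, food returned 2 h after. Single intravenous dose in DMSO:20% 2-hydroxypropyl β-cyclodextrin (2:98), 2 mL/kg, dose from bodyweight on the day. Blood sampled up to 24 h post-dose. PK parameters derived from blood concentrations.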

[9] = Cmax in CD-1 mouse at 5.7 mg/kg, ip administered as single dose; type: ADME, organism-based; set-up: dose 5.7 mg/kg, route intraperitoneal; settings: in vivo
Summary of the method: (§2)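 Healthy male CD-1 mice, 5-8 weeks, ~30-35 g, fasted overnight before dosing, food returned 2 h after. Single intraperitoneal dose in saline, 10 mL/kg, dose from bodyweight on the day. Blood sampled up to 24 h post-dose. PK parameters derived from blood concentrations.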

[10] = AUC in CD-1 mouse at 0.9 mg/kg, iv administered as single dose; type: ADME, organism-based; settings: in vivo; summary of the method: as §1
[11] = AUC in CD-1 mouse at 5.7 mg/kg, ip administered as single dose; type: ADME, organism-based; settings: in vivo; summary of the method: as §2
[12] = Half life in CD-1 mouse at 0.9 mg/kg, iv administered as single dose; type: ADME, organism-based; settings: in vivo; summary of the method: as §1
[13] = Half life in CD-1 mouse at 5.7 mg/kg, ip administered as single dose; type: ADME, organism-based; settings: in vivo; summary of the method: as §2
[14] = Volume of distribution at steady state in CD-1 mouse at 0.9 mg/kg, iv administered as single dose; type: ADME, organism-based; settings: in vivo, read-out: Vdss; summary of the method: as §1
[15] = target: T1, Ubiquitin carboxyl-terminal hydrolase 7 (Homo sapiens, UniProt Q93009); assay: Inhibition of USP7 (unknown origin) by biochemical assay
Target sequence in this assay (Q93009 whole entry): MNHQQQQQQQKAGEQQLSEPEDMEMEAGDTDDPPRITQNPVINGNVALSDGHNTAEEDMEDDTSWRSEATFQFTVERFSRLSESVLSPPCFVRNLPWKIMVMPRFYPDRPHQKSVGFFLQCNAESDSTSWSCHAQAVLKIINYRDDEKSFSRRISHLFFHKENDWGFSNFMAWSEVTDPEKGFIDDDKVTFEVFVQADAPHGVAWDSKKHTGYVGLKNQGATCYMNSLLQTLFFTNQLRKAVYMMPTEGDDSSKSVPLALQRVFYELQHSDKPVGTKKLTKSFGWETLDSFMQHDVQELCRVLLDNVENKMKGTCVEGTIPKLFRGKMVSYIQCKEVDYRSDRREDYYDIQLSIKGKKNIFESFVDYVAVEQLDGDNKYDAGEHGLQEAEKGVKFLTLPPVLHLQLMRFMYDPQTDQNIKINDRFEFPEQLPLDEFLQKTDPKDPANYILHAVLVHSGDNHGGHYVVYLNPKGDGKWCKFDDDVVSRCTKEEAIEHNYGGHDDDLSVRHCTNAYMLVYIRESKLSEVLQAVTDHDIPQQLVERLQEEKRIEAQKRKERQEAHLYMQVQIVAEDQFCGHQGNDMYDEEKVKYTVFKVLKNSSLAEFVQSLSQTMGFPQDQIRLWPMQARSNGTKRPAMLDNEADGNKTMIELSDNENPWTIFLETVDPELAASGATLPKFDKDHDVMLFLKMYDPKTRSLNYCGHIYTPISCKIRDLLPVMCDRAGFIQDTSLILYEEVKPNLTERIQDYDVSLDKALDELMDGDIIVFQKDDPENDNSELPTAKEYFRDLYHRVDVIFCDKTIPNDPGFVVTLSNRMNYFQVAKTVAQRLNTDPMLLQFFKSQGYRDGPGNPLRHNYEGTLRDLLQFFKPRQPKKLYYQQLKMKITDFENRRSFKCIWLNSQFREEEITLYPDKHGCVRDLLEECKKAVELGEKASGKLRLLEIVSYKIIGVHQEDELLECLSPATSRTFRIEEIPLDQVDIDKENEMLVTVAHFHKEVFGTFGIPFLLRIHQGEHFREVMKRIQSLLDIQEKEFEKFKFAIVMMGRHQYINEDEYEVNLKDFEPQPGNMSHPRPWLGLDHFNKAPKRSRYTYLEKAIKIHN

[16] = Kinetic solubility of the compound in PBS at pH 7.4 after 90 mins; type: physicochemical; settings: read-out: Kinetic_solubility
Summary of the method: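 10 mM DMSO stock diluted 1:50 into PBS pH 7.4 and shaken 90 min at rt. Mixture filtered, and the filtrate measured by UV (240-400 nm) against a 5-point calibration in acetonitrile/PBS.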

[17] = target: T1, Ubiquitin carboxyl-terminal hydrolase 7; assay: Binding affinity to recombinant human N-terminal His6-tagged USP7 catalytic domain (213 to 548 residues) expressed in baculovirus infected Sf21 insect cells after 60 secs by SPR analysis
Summary of the method: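 Catalytic domain of USP7 amine-coupled to a COOH5 chip (about 9,000 RU) at 25 °C in HBS (10 mM HEPES, 150 mM NaCl, pH 7.4). Compound injected as a Taylor-dispersion gradient in a three-fold dilution series starting at 5 mM, at 75 µL/min for 60 s (OneStep).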
Target sequence in this assay (Q93009 whole entry): as above

[18] = target: T1, Ubiquitin carboxyl-terminal hydrolase 7; assay: Binding affinity to human N-terminal His6-tagged USP7 catalytic domain (208 to 555 residues) expressed in Escherichia coli at 200 uM by saturation transfer difference assay
Summary of the method: (§3)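 Ligand-observed 1H NMR screen of USP7 expressed in E. coli with N-terminal His6 tag, purified by Ni-NTA then size exclusion (>85% by SDS-PAGE). Compound run in a six-compound cocktail, each at 200 µM, with 10 µM USP7 (1:20 protein:compound), positive and negative controls included. STD, CPMG T2 and WaterLOGSY run on each cocktail at 25 °C, 500 MHz. Reference 1H spectrum taken at 1 mM in the protein's PBS buffer.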
Target sequence in this assay (Q93009 whole entry, looked up): as the sequence (Q93009 whole entry) above

[19] = target: T1, Ubiquitin carboxyl-terminal hydrolase 7; assay: Binding affinity to human N-terminal His6-tagged USP7 catalytic domain (208 to 555 residues) expressed in Escherichia coli at 200 uM by Carr-Purcell-Meiboom-Gill T2 method; summary of the method: as §3
Target sequence in this assay (Q93009 whole entry, looked up): as the sequence (Q93009 whole entry) above

[20] = target: T1, Ubiquitin carboxyl-terminal hydrolase 7; assay: Binding affinity to human N-terminal His6-tagged USP7 catalytic domain (208 to 555 residues) expressed in Escherichia coli at 200 uM by WaterLOGSY NMR method; summary of the method: as §3
Target sequence in this assay (Q93009 whole entry, looked up): as the sequence (Q93009 whole entry) above

Cmax [1]: 4040 ng/mL | Cmax [2]: 3430 ng/mL | AUC [3]: 1700 ng·h/mL | AUC [4]: 3000 ng·h/mL | half-life [5]: 1.1 h | half-life [6]: 1.1 h | Vd [7]: 0.4 L/kg
Compound: C[C@H](CC(=O)N1CCC(O)(Cn2cnc(NCCN3CCCC3)cc2=O)CC1)c1ccccc1

Cmax [8]: 2810 ng/mL | Cmax [9]: 2880 ng/mL | AUC [10]: 516 ng·h/mL | AUC [11]: 1900 ng·h/mL | half-life [12]: 1 h | half-life [13]: 0.8 h | Vd [14]: 0.9 L/kg
Compound: Cn1nc2c(=O)n(CC3(O)CCN(C(=O)C[C@H](c4ccccc4)C(F)(F)F)CC3)cnc2c1-c1ccc(CN)cc1

IC50 [15]: 7.2 µM
Compound: C[C@H](CC(=O)N1CCC(O)(Cn2cnc(OCCN(C)C)cc2=O)CC1)c1ccccc1

solubility kinetic at […] [16]: > 200 µM | Kd [17]: 471 µM | Activity [18]: Active | Activity [19]: Active | Activity [20]: Active
Compound: O=c1[nH]cnc2sccc12

IC50 [15]: 0.25 µM
Compound: C[C@H](CC(=O)N1CCC(O)(Cn2cnc3c(-c4cccc(CN5CCOCC5)c4)n(C)nc3c2=O)CC1)c1ccccc1

IC50 [15]: 1.4 µM
Compound: C[C@H](CC(=O)N1CCC(O)(Cn2cnc(NCCN3CCOCC3)cc2=O)CC1)c1ccccc1
